# Source: ChEMBL document CHEMBL1140564, “Macrocyclic ureas as potent and selective Chk1 inhibitors: an improved synthesis, kinome profiling, structure-activity relationships, and preliminary pharmacokinetics” (Bioorg Med Chem Lett, 2007)
# The source made the active and inactive calls. The rule behind the calls is not given here.
# Assays:
# [1] = biological target: T1, Serine/threonine-protein kinase Chk1 (Homo sapiens, UniProt O14757); test: Inhibition of Chk1
# T1 sequence (O14757 whole entry): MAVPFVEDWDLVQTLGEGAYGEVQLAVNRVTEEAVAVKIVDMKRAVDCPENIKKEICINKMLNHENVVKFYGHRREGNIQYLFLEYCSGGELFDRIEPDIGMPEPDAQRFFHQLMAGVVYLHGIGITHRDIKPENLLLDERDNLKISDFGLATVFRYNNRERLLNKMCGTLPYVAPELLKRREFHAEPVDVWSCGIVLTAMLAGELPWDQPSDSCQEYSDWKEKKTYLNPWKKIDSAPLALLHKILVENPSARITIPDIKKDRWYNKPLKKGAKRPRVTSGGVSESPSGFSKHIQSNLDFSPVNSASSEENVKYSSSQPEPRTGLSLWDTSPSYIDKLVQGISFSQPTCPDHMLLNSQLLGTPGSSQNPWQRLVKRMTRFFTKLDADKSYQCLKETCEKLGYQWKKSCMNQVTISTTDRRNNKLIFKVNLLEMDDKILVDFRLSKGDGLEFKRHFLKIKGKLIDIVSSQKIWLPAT
# [2] = Cell cycle arrest in H1299 cells by accumulation at G2/M phase by FACS assay; format: functional, cell-based; details: Homo sapiens, NCI-H1299
# HeLa = test: Cytotoxicity against HeLa cells by MTS assay; format: functional, cell-based; details: Homo sapiens
# NCI-H1299 = test: Inhibition of doxorubicin-induced cell cycle arrest in H1299 cells at G2/M phase by FACS assay; format: functional, cell-based; details: Homo sapiens
# In short: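 H1299 cells treated with 500 nM doxorubicin to induce G2/M arrest, with or without inhibitor at various concentrations, up to 10 μM. Cells stained with propidium iodide and DNA content analysed by FACS. EC50 for abrogation of the Dox-induced G2/M checkpoint.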
# [3] = Inhibition of AUR1; design: species or system Homo sapiens
# [4] = biological target: Cyclin-dependent kinase 6 (Homo sapiens, UniProt Q00534); test: Inhibition of CDK6
# Chain of Cyclin-dependent kinase 6 (Q00534 whole entry): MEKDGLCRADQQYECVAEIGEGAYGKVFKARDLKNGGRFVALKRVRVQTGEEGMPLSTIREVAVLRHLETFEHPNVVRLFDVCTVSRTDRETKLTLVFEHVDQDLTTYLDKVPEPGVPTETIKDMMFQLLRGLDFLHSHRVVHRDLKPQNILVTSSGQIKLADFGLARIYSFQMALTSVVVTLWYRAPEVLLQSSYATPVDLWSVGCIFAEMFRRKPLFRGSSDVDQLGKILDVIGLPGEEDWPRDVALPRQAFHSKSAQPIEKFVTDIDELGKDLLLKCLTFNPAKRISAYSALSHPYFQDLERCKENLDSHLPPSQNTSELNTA
# [5] = biological target: NUAK family SNF1-like kinase 1 (Homo sapiens, UniProt O60285); test: Inhibition of ARK5
# [6] = Inhibition of AUR2; design: species or system Homo sapiens
# [7] = biological target: 5'-AMP-activated protein kinase subunit beta-1 (Homo sapiens, UniProt Q9Y478); test: Inhibition of AMPK
# [8] = biological target: Ribosomal protein S6 kinase alpha-4 (Homo sapiens, UniProt O75676); test: Inhibition of MSK2
# Chain of Ribosomal protein S6 kinase alpha-4 (O75676 whole entry): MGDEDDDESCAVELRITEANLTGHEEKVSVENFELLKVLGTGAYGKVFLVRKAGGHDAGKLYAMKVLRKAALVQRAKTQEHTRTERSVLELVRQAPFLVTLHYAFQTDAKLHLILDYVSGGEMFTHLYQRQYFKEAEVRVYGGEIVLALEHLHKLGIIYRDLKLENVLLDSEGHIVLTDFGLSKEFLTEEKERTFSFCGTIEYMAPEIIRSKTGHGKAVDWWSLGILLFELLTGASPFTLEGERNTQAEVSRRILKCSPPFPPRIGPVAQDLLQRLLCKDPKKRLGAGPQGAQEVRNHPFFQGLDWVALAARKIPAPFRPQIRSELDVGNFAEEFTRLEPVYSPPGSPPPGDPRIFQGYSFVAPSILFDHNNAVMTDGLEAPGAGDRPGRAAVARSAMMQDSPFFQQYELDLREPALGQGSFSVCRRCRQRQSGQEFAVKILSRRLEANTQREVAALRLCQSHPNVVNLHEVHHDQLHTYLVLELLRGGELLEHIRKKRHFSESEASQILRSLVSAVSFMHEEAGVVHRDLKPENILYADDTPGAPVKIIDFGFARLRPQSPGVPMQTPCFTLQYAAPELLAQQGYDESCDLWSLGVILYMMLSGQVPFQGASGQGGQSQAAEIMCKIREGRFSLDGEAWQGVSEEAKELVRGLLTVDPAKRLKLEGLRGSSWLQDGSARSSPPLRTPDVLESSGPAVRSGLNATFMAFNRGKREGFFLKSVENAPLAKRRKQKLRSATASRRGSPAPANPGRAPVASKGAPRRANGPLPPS
# [9] = biological target: Serine/threonine-protein kinase WNK2 (Homo sapiens, UniProt Q9Y3S1); test: Inhibition of WNK2
# [10] = biological target: Calcium/calmodulin-dependent protein kinase type IV (Homo sapiens, UniProt Q16566); test: Inhibition of CAMK4
# Chain of Calcium/calmodulin-dependent protein kinase type IV (Q16566 whole entry): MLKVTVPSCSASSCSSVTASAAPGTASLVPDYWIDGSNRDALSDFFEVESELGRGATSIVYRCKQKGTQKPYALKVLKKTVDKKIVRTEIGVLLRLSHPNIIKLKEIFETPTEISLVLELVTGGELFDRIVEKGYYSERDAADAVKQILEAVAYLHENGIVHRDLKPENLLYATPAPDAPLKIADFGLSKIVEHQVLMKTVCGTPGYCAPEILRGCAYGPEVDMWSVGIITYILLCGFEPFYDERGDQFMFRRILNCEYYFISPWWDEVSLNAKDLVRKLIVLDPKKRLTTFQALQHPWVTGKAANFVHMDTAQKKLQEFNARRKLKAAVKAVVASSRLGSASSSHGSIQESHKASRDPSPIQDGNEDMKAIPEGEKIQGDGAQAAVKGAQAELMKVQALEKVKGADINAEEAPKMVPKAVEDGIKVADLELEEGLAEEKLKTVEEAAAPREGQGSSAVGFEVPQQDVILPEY
# [11] = biological target: Cyclin-dependent kinase 9 (Homo sapiens, UniProt P50750); test: Inhibition of CDK9
# [12] = biological target: Serine/threonine-protein kinase TBK1 (Homo sapiens, UniProt Q9UHD2); test: Inhibition of TBK1
# Chain of Serine/threonine-protein kinase TBK1 (Q9UHD2 whole entry): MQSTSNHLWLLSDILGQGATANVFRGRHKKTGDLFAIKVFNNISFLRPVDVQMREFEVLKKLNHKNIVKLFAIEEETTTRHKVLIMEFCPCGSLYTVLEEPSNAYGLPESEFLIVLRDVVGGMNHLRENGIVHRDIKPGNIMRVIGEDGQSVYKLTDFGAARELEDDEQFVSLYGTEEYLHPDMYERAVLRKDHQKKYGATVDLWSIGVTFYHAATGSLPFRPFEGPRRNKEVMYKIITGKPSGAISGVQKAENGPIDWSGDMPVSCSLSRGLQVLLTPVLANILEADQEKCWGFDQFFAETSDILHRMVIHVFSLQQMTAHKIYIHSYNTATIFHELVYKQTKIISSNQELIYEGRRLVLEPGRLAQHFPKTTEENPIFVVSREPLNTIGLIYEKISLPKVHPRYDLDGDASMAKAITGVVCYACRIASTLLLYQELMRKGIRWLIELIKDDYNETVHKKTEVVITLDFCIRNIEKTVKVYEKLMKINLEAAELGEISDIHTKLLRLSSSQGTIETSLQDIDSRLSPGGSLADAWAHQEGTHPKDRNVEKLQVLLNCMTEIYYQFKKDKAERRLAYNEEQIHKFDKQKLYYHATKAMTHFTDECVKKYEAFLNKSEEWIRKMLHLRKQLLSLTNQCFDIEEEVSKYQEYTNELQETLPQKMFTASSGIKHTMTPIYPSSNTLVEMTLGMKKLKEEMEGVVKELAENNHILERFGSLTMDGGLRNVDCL
# [13] = Inhibition of PKG1B; design: species or system Homo sapiens
# [14] = biological target: Serine/threonine-protein kinase Sgk1 (Homo sapiens, UniProt O00141); test: Inhibition of SGK
# Chain of Serine/threonine-protein kinase Sgk1 (O00141 whole entry): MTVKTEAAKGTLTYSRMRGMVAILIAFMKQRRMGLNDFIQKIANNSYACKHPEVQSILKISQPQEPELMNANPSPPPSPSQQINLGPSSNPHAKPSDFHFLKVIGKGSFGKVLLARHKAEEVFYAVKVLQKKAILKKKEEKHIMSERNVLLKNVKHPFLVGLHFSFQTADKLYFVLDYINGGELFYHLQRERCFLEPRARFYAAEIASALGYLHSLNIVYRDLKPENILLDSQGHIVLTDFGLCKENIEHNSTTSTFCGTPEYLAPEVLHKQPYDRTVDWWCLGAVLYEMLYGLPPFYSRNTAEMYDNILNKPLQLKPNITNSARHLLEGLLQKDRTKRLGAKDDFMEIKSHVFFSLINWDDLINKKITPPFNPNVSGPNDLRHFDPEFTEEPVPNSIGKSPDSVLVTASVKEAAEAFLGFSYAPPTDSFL
# [15] = Inhibition of JNK2a2; design: species or system Homo sapiens
# [16] = biological target: Cyclin-dependent kinase 7 (Homo sapiens, UniProt P50613); test: Inhibition of CDK7
# Chain of Cyclin-dependent kinase 7 (P50613 whole entry): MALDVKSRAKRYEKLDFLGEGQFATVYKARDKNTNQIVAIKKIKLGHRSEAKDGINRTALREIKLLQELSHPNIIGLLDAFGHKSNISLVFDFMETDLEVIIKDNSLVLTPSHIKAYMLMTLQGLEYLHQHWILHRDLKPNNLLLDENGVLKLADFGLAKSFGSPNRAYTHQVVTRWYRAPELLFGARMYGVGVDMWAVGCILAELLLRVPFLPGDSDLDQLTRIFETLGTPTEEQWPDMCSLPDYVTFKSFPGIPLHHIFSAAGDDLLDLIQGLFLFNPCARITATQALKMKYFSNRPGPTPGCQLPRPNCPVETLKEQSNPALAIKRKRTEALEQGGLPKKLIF
# [17] = biological target: Serine/threonine-protein kinase Nek3 (Homo sapiens, UniProt P51956); test: Inhibition of NEK3
# [18] = biological target: Serine/threonine-protein kinase 31 (Homo sapiens, UniProt Q9BXU1); test: Inhibition of STK31
# [19] = Inhibition of CMET; design: species or system Homo sapiens
# [20] = biological target: Serine/threonine-protein kinase DCLK2 (Homo sapiens, UniProt Q8N568); test: Inhibition of DCAMKL2
# Chain of Serine/threonine-protein kinase DCLK2 (Q8N568 whole entry): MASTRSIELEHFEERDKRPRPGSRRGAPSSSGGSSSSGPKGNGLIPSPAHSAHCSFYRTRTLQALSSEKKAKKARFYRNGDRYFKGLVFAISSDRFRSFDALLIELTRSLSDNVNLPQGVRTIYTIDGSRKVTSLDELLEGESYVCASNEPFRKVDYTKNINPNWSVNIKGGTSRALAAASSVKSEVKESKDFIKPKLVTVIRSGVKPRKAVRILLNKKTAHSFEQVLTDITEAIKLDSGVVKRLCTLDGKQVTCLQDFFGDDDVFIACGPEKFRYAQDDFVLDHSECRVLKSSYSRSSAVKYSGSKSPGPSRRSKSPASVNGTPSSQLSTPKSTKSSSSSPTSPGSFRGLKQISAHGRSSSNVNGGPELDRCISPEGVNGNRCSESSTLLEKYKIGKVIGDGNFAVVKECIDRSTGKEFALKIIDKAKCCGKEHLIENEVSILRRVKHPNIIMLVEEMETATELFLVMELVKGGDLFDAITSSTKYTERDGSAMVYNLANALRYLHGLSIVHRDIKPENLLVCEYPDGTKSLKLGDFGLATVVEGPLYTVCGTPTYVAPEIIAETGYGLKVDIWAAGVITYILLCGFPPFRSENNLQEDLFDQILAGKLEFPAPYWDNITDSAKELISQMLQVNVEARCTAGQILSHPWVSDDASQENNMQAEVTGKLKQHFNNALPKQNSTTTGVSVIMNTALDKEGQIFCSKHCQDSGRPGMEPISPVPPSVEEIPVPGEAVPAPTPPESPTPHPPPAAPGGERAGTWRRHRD
# [21] = biological target: Muscle, skeletal receptor tyrosine-protein kinase (Homo sapiens, UniProt O15146); test: Inhibition of MUSK
# [22] = biological target: Serine/threonine-protein kinase Nek11 (Homo sapiens, UniProt Q8NG66); test: Inhibition of NEK11
# Chain of Serine/threonine-protein kinase Nek11 (Q8NG66 whole entry): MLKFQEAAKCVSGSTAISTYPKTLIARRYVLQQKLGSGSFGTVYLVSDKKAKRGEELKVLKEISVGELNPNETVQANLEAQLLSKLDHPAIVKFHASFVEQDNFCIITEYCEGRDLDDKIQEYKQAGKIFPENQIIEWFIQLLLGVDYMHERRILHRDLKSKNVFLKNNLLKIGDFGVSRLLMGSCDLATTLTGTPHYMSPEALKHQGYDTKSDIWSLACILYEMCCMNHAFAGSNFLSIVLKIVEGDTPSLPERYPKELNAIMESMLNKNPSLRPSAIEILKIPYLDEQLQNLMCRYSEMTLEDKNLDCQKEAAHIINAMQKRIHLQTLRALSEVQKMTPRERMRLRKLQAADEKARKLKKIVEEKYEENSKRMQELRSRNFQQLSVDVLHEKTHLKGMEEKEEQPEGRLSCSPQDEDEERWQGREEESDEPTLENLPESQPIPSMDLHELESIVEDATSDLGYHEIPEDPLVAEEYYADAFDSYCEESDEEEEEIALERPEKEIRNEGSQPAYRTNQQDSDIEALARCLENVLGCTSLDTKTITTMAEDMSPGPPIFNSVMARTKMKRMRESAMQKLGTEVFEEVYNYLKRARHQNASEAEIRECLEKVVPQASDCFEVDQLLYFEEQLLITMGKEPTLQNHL
# SRSF protein kinase 3 = SRSF protein kinase 3 (Homo sapiens, UniProt Q9UPE1); test: Inhibition of MSSK1
# [23] = Inhibition of PKG1A; design: species or system Homo sapiens
# [24] = biological target: Serine/threonine-protein kinase 33 (Homo sapiens, UniProt Q9BYT3); test: Inhibition of STK33
# Chain of Serine/threonine-protein kinase 33 (Q9BYT3 whole entry): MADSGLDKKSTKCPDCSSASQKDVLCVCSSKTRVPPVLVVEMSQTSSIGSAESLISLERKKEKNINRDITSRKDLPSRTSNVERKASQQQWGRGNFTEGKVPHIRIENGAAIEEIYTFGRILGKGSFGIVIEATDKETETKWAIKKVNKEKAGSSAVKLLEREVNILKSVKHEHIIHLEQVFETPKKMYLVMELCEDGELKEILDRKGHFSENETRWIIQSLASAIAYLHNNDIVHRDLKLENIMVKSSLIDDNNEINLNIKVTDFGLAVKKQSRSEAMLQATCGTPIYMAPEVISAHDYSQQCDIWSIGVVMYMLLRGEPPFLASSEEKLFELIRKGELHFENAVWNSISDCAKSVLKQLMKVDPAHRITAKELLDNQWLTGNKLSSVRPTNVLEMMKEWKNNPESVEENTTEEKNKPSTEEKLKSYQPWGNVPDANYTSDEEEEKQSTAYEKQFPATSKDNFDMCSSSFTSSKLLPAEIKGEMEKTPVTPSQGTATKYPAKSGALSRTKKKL
# [25] = Inhibition of PKA; design: species or system Homo sapiens
# [26] = biological target: Mitogen-activated protein kinase kinase kinase 9 (Homo sapiens, UniProt P80192); test: Inhibition of MLK1
# [27] = Inhibition of JNK1a1; design: species or system Homo sapiens
# [28] = Inhibition of PHK lambda 2; design: species or system Homo sapiens
# TAK1/TAB1 = TAK1/TAB1 (Homo sapiens, UniProt O43318); test: Inhibition of TAK1-TAB1
# [29] = AUC in mouse plasma at 10 mg/kg; format: ADME, organism-based; design: dose 10 mg/kg
# In short: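 CD-1 mice received a single intraperitoneal dose of 10 mg/kg. Plasma drug levels were followed over time, and exposure was expressed as AUC in µmol h/L.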
smiles,measurement,setting,value
N#Cc1ncc2nc1OCCCCOc1cc(OC(=O)N3CCC(N4CCCCC4)CC3)c(Cl)cc1NC(=O)N2,IC50,[1],1 nM
same,EC50,[2],> 10000 nM
same,EC50,HeLa,2800 nM
same,EC50,NCI-H1299,> 10000 nM
N#Cc1ncc2nc1OCCCCOc1cc(NC(=O)OCCN3CCOCC3)c(Cl)cc1NC(=O)N2,IC50,[1],3 nM
same,EC50,[2],> 10000 nM
same,EC50,HeLa,> 59300 nM
same,EC50,NCI-H1299,> 10000 nM
N#Cc1ncc2nc1OC/C=C\COc1cc(NC(=O)c3ccncc3)c(Cl)cc1NC(=O)N2,IC50,[1],6 nM
same,EC50,[2],> 10000 nM
same,EC50,HeLa,> 59300 nM
same,EC50,NCI-H1299,> 10000 nM
N#Cc1ncc2nc1OC/C=C\COc1cc(OCCCN3CCOCC3)c(Cl)cc1NC(=O)N2,IC50,[1],0.3 nM
same,EC50,[2],> 10000 nM
same,EC50,HeLa,1900 nM
same,EC50,NCI-H1299,> 10000 nM
CNc1cc2c(cc1Cl)NC(=O)Nc1cnc(C#N)c(n1)OCCCCO2,IC50,[1],2 nM
same,EC50,[2],> 10000 nM
same,EC50,HeLa,> 59300 nM
same,EC50,NCI-H1299,> 10000 nM
N#Cc1ncc2nc1OC/C=C\COc1cc(NCc3cncs3)c(Cl)cc1NC(=O)N2,IC50,[1],4 nM
same,EC50,[2],> 10000 nM
same,EC50,HeLa,13600 nM
same,EC50,NCI-H1299,200 nM
N#Cc1ncc2nc1OC/C=C\COc1cc(OCCN3CCOCC3)c(Cl)cc1NC(=O)N2,IC50,[1],1 nM
same,EC50,[2],> 10000 nM
same,EC50,HeLa,14100 nM
same,EC50,NCI-H1299,> 10000 nM
N#Cc1ncc2nc1OC/C=C\COc1cc(N3CCOC3=O)c(Cl)cc1NC(=O)N2,IC50,[1],10 nM
same,Activity,[2],inactive
same,EC50,HeLa,> 59300 nM
same,Activity,NCI-H1299,inactive
C[C@H](N)C(=O)Nc1cc2c(cc1Cl)NC(=O)Nc1cnc(C#N)c(n1)OC/C=C\CO2,IC50,[1],3 nM
same,EC50,[2],> 10000 nM
same,EC50,HeLa,> 59300 nM
same,EC50,NCI-H1299,90 nM
N#Cc1ncc2nc1OCCCCOc1cc(N)c(Cl)cc1NC(=O)N2,IC50,[1],1 nM
same,EC50,[2],2600 nM
same,EC50,HeLa,3400 nM
same,EC50,NCI-H1299,< 30 nM
N#Cc1ncc2nc1OCCCCOc1cc(OCCCO)c(Cl)cc1NC(=O)N2,IC50,[1],1 nM
same,EC50,[2],> 10000 nM
same,EC50,HeLa,> 59300 nM
same,EC50,NCI-H1299,2500 nM
N#Cc1ncc2nc1OCCCCOc1cc(NCc3cncs3)c(Cl)cc1NC(=O)N2,Ki,[3],2020 nM
same,Ki,[4],> 1550 nM
same,Ki,[5],> 1500 nM
same,Ki,[6],1910 nM
same,Ki,[7],1540 nM
same,Ki,[8],949 nM
same,Ki,[9],> 1520 nM
same,Ki,[10],> 8570 nM
same,Ki,[11],> 1640 nM
same,Ki,[12],> 1520 nM
same,Ki,[13],> 1680 nM
same,Ki,[14],8180 nM
same,Ki,[15],> 4120 nM
same,Ki,[16],> 1520 nM
same,Ki,[17],> 1670 nM
same,Ki,[18],> 1440 nM
same,Ki,[19],> 2860 nM
same,Ki,[20],> 9570 nM
same,Ki,[21],> 1650 nM
same,Ki,[22],> 1550 nM
same,Ki,SRSF protein kinase 3,> 1740 nM
same,Activity,[2],inactive
same,Ki,[23],> 1780 nM
same,EC50,HeLa,59300 nM
same,Ki,[24],> 1640 nM
same,Ki,[25],> 7500 nM
same,Ki,[26],> 1670 nM
same,Ki,[27],> 3060 nM
same,Ki,[28],> 4900 nM
same,Ki,TAK1/TAB1,> 1610 nM
same,Activity,NCI-H1299,inactive
N#Cc1ncc2nc1OC/C=C\COc1cc(NCCO)c(Cl)cc1NC(=O)N2,IC50,[1],2 nM
same,EC50,[2],> 10000 nM
same,EC50,HeLa,> 59300 nM
same,EC50,NCI-H1299,1300 nM
COCCCOc1cc2c(cc1Cl)NC(=O)Nc1cnc(C#N)c(n1)OCCCCO2,IC50,[1],3 nM
same,Activity,[2],inactive
same,EC50,HeLa,13900 nM
same,Activity,NCI-H1299,inactive
N#Cc1ncc2nc1OC/C=C\COc1cc(OCCCO)c(Cl)cc1NC(=O)N2,IC50,[1],2 nM
same,Activity,[2],inactive
same,EC50,HeLa,> 59300 nM
same,Activity,NCI-H1299,inactive
N#Cc1ncc2nc1OCCCCOc1ccc(Cl)cc1NC(=O)N2,AUC,[29],3.8 µM·h
same,EC50,[2],> 10000 nM
same,EC50,HeLa,57600 nM
same,EC50,NCI-H1299,1300 nM
N#Cc1ncc2nc1OCCCCOc1cc(N3CCOC3=O)c(Cl)cc1NC(=O)N2,IC50,[1],6 nM
same,Activity,[2],inactive
same,EC50,HeLa,> 59300 nM
same,Activity,NCI-H1299,inactive
N#Cc1ncc2nc1OCCCCCOc1ccc(Cl)cc1NC(=O)N2,AUC,[29],1.5 µM·h
